A short description of series [1]: Cytotoxicity assay. In kind it is cell-based. The note with it: African green monkey, Vero cells. Put shortly:
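Vero cells grown in DMEM with 10% FBS and penicillin/streptomycin, plated at 1 × 10^5 cells/well and grown 24 h. Exposed 48 h to various concentrations of test compound, final DMSO under 0.05% (v/v). MTT solution (2 mg/mL) added for 4 h, supernatant removed, formazan dissolved in DMSO, absorbance read at 550 nm. Viability expressed relative to control wells; CC50 by regression analysis.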

The subject of series [2] is porcine epidemic diarrhea virus (PEDV). In words: Cytopathic effect. In kind it is cell-based. Put shortly: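 Vero cells (DMEM, 10% FBS, penicillin/streptomycin) seeded at 1 × 10^5 cells/well and PBS-washed a day later. Near-confluent monolayers were inoculated with PEDV at 0.01 MOI for 2 h, then given DMEM with various concentrations of test compound. After 72 h at 37 °C, 5% CO2, MTT solution (2 mg/mL) was added for 4 h. EC50 came from regression analysis; SI = CC50/EC50.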
On the technique in general: Damage to the host cells serves as the signal in cytopathic effect assays.

The record followed here is publication PMC7111685 (Phytochemistry, 2015).

In general, CC50 refers to the concentration at which the toxic effect on the cells reaches its halfway point. Lower therefore signals harm at low concentration. The term EC50 denotes the concentration needed to bring the measured effect to its halfway point. Higher therefore signals a less potent agent. In series [1], `O=c1cnn([C@@H]2O[C@H](CO)[C@@H](O)[C@H]2O)c(=O)[nH]1` [Compound 6-Azauridine, 6-Azauridine] gave a CC50 at 48 h of 44.5 ± 6.11 µM. Also, the response in series [2] (Porcine epidemic diarrhea virus, Vero, 72 h) was half-maximal at 5.58 ± 0.53 µM (EC50). For the same compound, the SI in series [2] (selective index, SI = CC50/EC50) came out at 7.98 ± 0.37.
